Screening data from PubChem.
Shown are actives, neighbours in structure and some others; about 2.9% of the full set was active somewhere.
SENP8 block-1 = human SENP8 protease inhibitors, primary screen, biochemical, fluorescence, Nedd8 protein substrate, uHTS; Sentrin-specific protease 8 (Homo sapiens), Q96LD8; inhibition, % at 20 µM; AID 602440, 2012; 0.64% of 360,000 active; recombinant SENP8; in the data active means inhibition mostly above about 40%, no sharp cut-off; inactive means mostly below about 27%
Target sequence (Q96LD8 whole entry, looked up): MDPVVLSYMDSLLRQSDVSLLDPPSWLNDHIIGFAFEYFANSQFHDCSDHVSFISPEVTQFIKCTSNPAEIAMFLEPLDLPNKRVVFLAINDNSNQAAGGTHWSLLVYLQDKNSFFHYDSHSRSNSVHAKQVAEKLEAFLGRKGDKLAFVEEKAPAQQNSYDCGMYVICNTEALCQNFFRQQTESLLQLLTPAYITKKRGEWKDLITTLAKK
Apaf-1 inh = inhibitors of human Apaf-1 apoptosome, primary screen, biochemical, DEVD-Rh110 fluorescence, uHTS; Apoptotic protease-activating factor 1 (Homo sapiens), O14727; reconstituted apoptosome caspase-3 activity; inhibition, % at 20 µM; 0.71% of 330,000 active; active means inhibition of at least 40% at 20 µM;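 further: plate controls were DMSO wells for no effect and DEVD-CHO caspase inhibitor wells for full effect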
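Material: reconstituted apoptosome with Apaf-1, cytochrome c, caspase-9, procaspase-3, dATP; medium: pH 7.5 Hepes buffer with CHAPS, BSA, DTT; also added: cytochrome c and DEVD-Rh110 substrate; timing: 30 min plus 50 min, RT; signal: Rh110 fluorescence intensity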
SENP6 block = SENP6 protease inhibitors, primary screen, biochemical, luminescence, uHTS | inhibition, % at 10 µM | 1.8% of 330,000 active | Recombinant SENP6 catalytic domain, aminoluciferin luminescence | AID 2599, 2010 | Sentrin-specific protease 6 (Homo sapiens), Q9GZR1;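 active means inhibition above about 50% at the single tested dose, limit read from the data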;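 further: plate controls were DMSO wells with enzyme for no effect and DMSO wells lacking enzyme for full effect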
SENP8 block-2 = SENP8 protease inhibitors, primary screen, biochemical, luminescence | Sentrin-specific protease 8 (Homo sapiens), Q96LD8 | purified SENP8, Z-RLRGG-aminoluciferin cleavage | inhibition, % at 10 µM | 1.2% of 330,000 active | AID 2540, 2010; in the data active means inhibition above about 50%
SENP1 inh = human SENP1 catalytic domain inhibitors, primary screen, biochemical, FRET, uHTS; Sentrin-specific protease 1 (Homo sapiens), Q9P0U3; recombinant SENP1 catalytic domain, CyPet-SUMO1-YPet FRET cleavage; inhibition, % at 10 µM; 0.21% of 360,000 active; AID 624204, 2012;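 active means inhibition at least 30% at 10 µM, raw YFP signal under a set limit, fluorescence ratio 0.5 to 1.5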;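 further: 0% = enzyme with DMSO and 100% = no enzyme wells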
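Test system: human SENP1 catalytic domain; medium: Tris pH 8 buffer plus EDTA, NaCl, BME, BSA, NP40, catalase; incubation: 50 min reaction at room temperature; technique: FRET, CFP and YFP emission; controls: no-enzyme low control and enzyme-plus-DMSO high control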
SENP7 block = SENP7 protease inhibitors, primary screen, biochemical, luminescence, uHTS | inhibition, % at 5 µM | Sentrin-specific protease 7 (Homo sapiens), Q9BQF6 | recombinant SENP7, Z-RLRGG-aminoluciferin luminescence, 40 min | 1.5% of 330,000 active | AID 434973, 2010;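 active means inhibition above about 50% at the single test dose, limit read from the data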;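 further: plate controls were DMSO with enzyme for no effect and no enzyme buffer wells for full effect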
SENP8 conf = SENP8 protease inhibitors, retest, confirmation, biochemical, luminescence, single concentration; shares compounds with SENP7 block; Recombinant SENP8, Z-RLRGG-aminoluciferin luminescence, 60 min; inhibition, % at 12.5 µM; 40% of 6,200 active;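 active means mean inhibition across replicates above about 50%, limit read from the data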
SENP6 conf = SENP6 protease inhibitors, confirmation, biochemical, luminescence, single concentration. inhibition, % at 12.5 µM. recombinant SENP6, Z-RLRGG-aminoluciferin luminescence. shares compounds with SENP7 block. 58% of 6,200 active
SENP7 confirm = SENP7 protease inhibitors, retest, confirmation, biochemical, luminescence, single concentration; recombinant SENP7, Z-RLRGG-aminoluciferin luminescence, 40 min; inhibition, % at 12.5 µM; shares compounds with SENP7 block; 69% of 6,200 active
Casp3 SENP sel = caspase-3 protease inhibitors, confirmation, selectivity assay for SENP inhibitor project, biochemical, single concentration. shares compounds with SENP7 block. purified caspase-3, Z-DEVD-aminoluciferin luminescence, 60 min. inhibition, % at 12.5 µM. 60% of 6,200 active. AID 488918, 2010;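 active means mean inhibition above about 50%, limit read from the data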;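 further: plate controls were enzyme with DMSO for no effect and wells without caspase-3 for full effect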
Target sequence (P42574 28-227 limits assumed): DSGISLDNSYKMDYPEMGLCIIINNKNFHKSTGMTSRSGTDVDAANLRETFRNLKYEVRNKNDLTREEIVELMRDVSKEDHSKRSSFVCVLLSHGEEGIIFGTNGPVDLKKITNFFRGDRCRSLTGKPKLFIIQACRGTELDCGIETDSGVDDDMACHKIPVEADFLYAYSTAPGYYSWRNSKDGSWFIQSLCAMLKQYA
Luc interf = counter-screen for SENP inhibitors: luminescence interference; 39% of 6,200 active; inhibition, % at 12.5 µM; Pre-incubated SENP8/Z-RLRGG-aminoluciferin, luciferase luminescence interference; shares compounds with SENP7 block;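 active means mean inhibition above about 50% when retested at one dose, limit read from the data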;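 further: plate controls were DMSO wells with completed reaction for no effect and substrate without enzyme for full effect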
The depositor's hits bear a star; i = inactive; / = no result given.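 How the source made its calls, unless noted: active means mean inhibition above about 50% in the one-dose retest (limit read from the data); inactive means the rest.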

SMILES	SENP8 block-1	Apaf-1 inh	SENP6 block	SENP8 block-2	SENP1 inh	SENP7 block	SENP8 conf	SENP6 conf	SENP7 confirm	Casp3 SENP sel	Luc interf
c1ccc2nc3c(nc2c1)[nH]c1ccccc13	-214	14	29	60*	-58	75*	22	71*	92*	76*	15
Cc1cc(N/N=C/c2ccccc2)nc(N2CCOCC2)n1	9	1	-8	-8	2	4	/	/	/	/	/
COc1ccccc1NC(=S)NNC(=O)c1ccccc1Br	-13	4	75*	46	0	71*	21	16	15	6	15
Cc1ccc(SCCC(=O)NNC(=O)c2ccccc2F)cc1	11	-3	-7	-6	4	1	/	/	/	/	/
Cc1nn(C(C)C(=O)NCCc2ccccc2)c(=O)c2cc3occc3n12 (centres undefined)	-4	1	3	-3	-2	-2	/	/	/	/	/
Cc1ccsc1/C=N/n1cnc2sc(C)c(C)c2c1=O	21	3	70*	43	1	46	23	20	22	29	8
O=C(O)c1ccc(-c2nc(-c3ccccc3Cl)cs2)cc1	-30	7	98*	95*	1	94*	98*	99*	102*	97*	93*
Cc1cccc(NC(=O)c2ccc(NCC3CCCO3)c([N+](=O)[O-])c2)c1 (centres undefined)	25	11	-6	-7	-1	-17	/	/	/	/	/
CSCCC(NC(=O)COc1ccccc1)C(=O)N(C)Cc1c(F)cccc1Cl (centres undefined)	11	/	/	/	0	/	/	/	/	/	/
c1ccc(Cn2c(-c3ccco3)nc3nc4ccccc4nc32)cc1	i	13	89*	75*	-40	52*	22	82*	96*	82*	8
COc1ccc(Nc2nc3ccccc3s2)cc1	5	5	75*	62*	-1	69*	66*	66*	89*	50*	18
COc1ccc(C(=O)Nc2cccc(C(=O)O)c2)cc1S(=O)(=O)N1CCCC1	3	6	51*	36	0	54*	38	36	73*	16	9
COc1ccc(OCCC(=O)OCC(=O)Nc2cccc(S(=O)(=O)N3CCCCC3)c2)cc1	12	3	-5	6	4	6	/	/	/	/	/
CCc1ccc2oc(-c3cc(N=Cc4cccc(OC)c4O)ccc3O)nc2c1	/	31	86*	92*	/	89*	84*	84*	87*	76*	28
COc1ccc(C2CC(=O)c3cnc(N4CCc5ccccc54)nc3C2)cc1OC (centres undefined)	/	6	-9	-4	/	11	/	/	/	/	/
O=C(Nc1cccc([N+](=O)[O-])c1)c1cc2ccccc2cc1O	40	4	87*	80*	4	70*	14	37	44	79*	4
